According to paper PMC3815528 (Molecular nutrition & food research, 2013):

What was measured:
[1] = Kinetic study of [6]-shogaol metabolism to M6 in human liver microsomes; format: in vitro ADME; settings: probe [6]-shogaol (substrate)
[2] = Metabolic profile of [6]-shogaol in human liver microsomes; format: in vitro ADME; settings: human liver microsomes 0.5 mg/mL, [6]-shogaol 50 µM, 30 min
[3] = Metabolic profile of [6]-shogaol in dog liver microsomes; format: in vitro ADME, beagle dog; settings: dog liver microsomes 0.5 mg/mL, [6]-shogaol 50 µM, 30 min
Procedure, shortened: (§1)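 Microsomes in 100 mM potassium phosphate buffer with an NADPH-regenerating system were preincubated 5 min at 37°C. Reaction was started with test compound (DMSO, final ≤1% v/v) and run 30 min at 37°C, then stopped with an equal volume of ice-cold acetonitrile containing 2% acetic acid. After centrifugation at 13,000g for 10 min, supernatant went to C18 HPLC with electrochemical array detection, read at the 300 mV channel.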

[4] = Metabolic profile of [6]-shogaol in mouse liver microsomes; format: in vitro ADME, CD-1 mouse; settings: mouse liver microsomes 0.5 mg/mL, [6]-shogaol 50 µM, 30 min
Procedure, shortened: as §1

[5] = Metabolic profile of [6]-shogaol in monkey liver microsomes; format: in vitro ADME, cynomolgus monkey; settings: monkey liver microsomes 0.5 mg/mL, [6]-shogaol 50 µM, 30 min
Procedure, shortened: as §1

[6] = Kinetic study of [6]-shogaol metabolism to M6 in dog liver microsomes; format: in vitro ADME, beagle dog; settings: dog liver microsomes 0.1 mg/mL, [6]-shogaol 7.8 to 2000 µM, 30 min
[7] = Kinetic study of [6]-shogaol metabolism to M6 in mouse liver microsomes; format: in vitro ADME, CD-1 mouse; settings: mouse liver microsomes 0.1 mg/mL, [6]-shogaol 7.8 to 2000 µM, 30 min
[8] = Metabolic profile of [6]-shogaol in rat liver microsomes; format: in vitro ADME, Sprague-Dawley rat; settings: rat liver microsomes 0.5 mg/mL, [6]-shogaol 50 µM, 30 min
Procedure, shortened: as §1

[9] = system: H-1299 human lung cancer cells; assay: Induction of apoptosis; format: cell-based; settings: H-1299, 10 µM compound, 24 hours
Procedure, shortened: (§2)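 Cells in McCoy's 5A with 10% FBS, 1% penicillin/streptomycin and 1% glutamine were seeded at 5000 cells/well and allowed to attach overnight at 37°C. They were then exposed to test compound in DMSO, diluted in medium, for 24 h. Lysates were spun at 300 g for 10 min and run in a histone–DNA sandwich ELISA (anti-histone-biotin/anti-DNA-POD, 2 h RT; ABTS 15 min; A430). Triplicate; fold over DMSO control, mean ± SD.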

[10] = system: HCT-116 human colon cancer cells; assay: Induction of apoptosis; format: cell-based; settings: HCT-116, 10 µM compound, 24 hours
Procedure, shortened: as §2

[11] = system: HCT-116 human colon cancer cells; assay: MTT growth inhibition, human colon cancer cells; format: cell-based; settings: read-out: IC50, cell viability (MTT); HCT-116, 24 hours, 0 to 80 µM
[12] = system: H-1299 human lung cancer cells; assay: MTT growth inhibition, human lung cancer cells; format: cell-based; settings: read-out: IC50, cell viability (MTT); H-1299, 24 hours, 0 to 80 µM

Structure (SMILES) | Km at 30 min [1] [µM] | Relative abundance of metabolite formed from [6]-shogaol [2] | Relative abundance of metabolite formed from [6]-shogaol [3] | Relative abundance of metabolite formed from [6]-shogaol [4] | Relative abundance of metabolite formed from [6]-shogaol [5] | Vmax of M6 formation [6] | Vmax of M6 formation [7] | Relative abundance of metabolite formed from [6]-shogaol [8] | Induction of apoptosis compared to DMSO control [9] [fold] | Induction of apoptosis compared to DMSO control [10] [fold] | IC50 [11] [µM] | IC50 [12] [µM]
CCCCCC=CC(O)CCc1ccc(O)c(OC)c1 (stereo not drawn) [M6, 1-(4'-hydroxy-3'-methoxyphenyl)-4-decen-3-ol] | 45.6 | intermediate relative amount | intermediate relative amount | dominant peak | minor metabolite | 7.33 +/− 0.43 nanomoles per minute per milligram liver microsomes | 4.10 +/− 0.19 nanomoles per minute per milligram liver microsomes | dominant peak |  |  |  | 
CCCCCCCC(=O)CCc1ccc(O)c(OC)c1 [M11, 1-(4'-hydroxy-3'-methoxyphenyl)-decan-3-one] |  | major product | very minor product | minute amounts | minute amounts |  |  | very minor product |  |  |  | 
CCCCC/C=C/C(=O)/C=C/c1ccc(O)c(OC)c1 [M14, (1E, 4E)-1-(4'-hydroxy-3'-methoxyphenyl)-deca-1,4-dien-3-one] |  | smallest amount | minor | minor | major metabolite |  |  | minor |  |  |  | 
CCCCCCCC(=O)/C=C/c1ccc(O)c(OC)c1 [M15, (E)-1-(4'-hydroxy-3'-methoxyphenyl)-dec-1-en-3-one] |  | very minor | abundant | very minor | abundant |  |  | very minor |  |  |  | 
CCCCC/C=C/C(=O)CCc1ccc(O)c(OC)c1 [[6]-shogaol] |  |  |  |  |  |  |  |  | ~2 | 1 | 19.9 | 17.3
